Activity calls are given as the source filed them. The calls are words filed in the database; no cut-off is given here.
Assays:
[1] = target: T1, Extracellular calcium-sensing receptor (Homo sapiens, UniProt P41180); assay: Positive allosteric modulation of human CaSR expressed in CHO cells assessed as increase in intracellular calcium level after 5 hrs by luciferase reporter gene assay; assay type: functional, cell-based
T1 sequence (P41180 whole entry): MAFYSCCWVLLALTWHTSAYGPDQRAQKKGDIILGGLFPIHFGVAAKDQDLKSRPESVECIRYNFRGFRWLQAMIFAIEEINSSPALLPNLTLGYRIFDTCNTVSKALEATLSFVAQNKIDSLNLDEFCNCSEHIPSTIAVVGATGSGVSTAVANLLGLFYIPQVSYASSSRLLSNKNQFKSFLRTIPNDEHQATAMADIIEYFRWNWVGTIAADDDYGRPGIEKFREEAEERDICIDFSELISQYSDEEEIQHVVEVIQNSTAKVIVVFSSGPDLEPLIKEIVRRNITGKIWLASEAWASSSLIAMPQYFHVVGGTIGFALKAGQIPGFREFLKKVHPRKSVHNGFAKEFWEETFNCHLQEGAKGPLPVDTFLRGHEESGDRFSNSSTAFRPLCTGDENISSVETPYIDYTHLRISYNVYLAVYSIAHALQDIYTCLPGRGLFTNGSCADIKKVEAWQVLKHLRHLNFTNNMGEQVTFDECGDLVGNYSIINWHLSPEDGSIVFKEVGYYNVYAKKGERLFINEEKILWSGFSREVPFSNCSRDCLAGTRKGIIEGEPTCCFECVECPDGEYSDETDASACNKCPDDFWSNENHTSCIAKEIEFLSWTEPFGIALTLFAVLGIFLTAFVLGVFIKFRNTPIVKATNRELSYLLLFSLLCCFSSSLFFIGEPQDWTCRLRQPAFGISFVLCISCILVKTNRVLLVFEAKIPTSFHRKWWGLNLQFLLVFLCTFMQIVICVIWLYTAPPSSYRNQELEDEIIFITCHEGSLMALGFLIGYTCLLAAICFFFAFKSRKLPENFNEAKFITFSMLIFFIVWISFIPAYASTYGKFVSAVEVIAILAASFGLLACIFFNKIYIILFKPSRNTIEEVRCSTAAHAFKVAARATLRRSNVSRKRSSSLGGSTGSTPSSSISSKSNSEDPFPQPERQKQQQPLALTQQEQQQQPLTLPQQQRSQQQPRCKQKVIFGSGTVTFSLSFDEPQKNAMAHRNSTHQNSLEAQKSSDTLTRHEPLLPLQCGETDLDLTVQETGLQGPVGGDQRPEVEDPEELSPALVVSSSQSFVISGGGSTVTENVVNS
Outline: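 CHO cells stably transfected with human CaSR and a luciferase reporter (clone ET8-5-5) were seeded at 50K/well, grown 24 h, then serum-starved overnight. Cells were exposed for 5 h at 37 °C to compound dilutions crossed with a CaCl2 range, in HEPES pH 7.4 buffer with 0.3 mM CaCl2 baseline. Luminescence was read. EC50 was taken at 2 mM calcium, n ≥ 1.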

[2] = target: T2, Extracellular calcium-sensing receptor (Homo sapiens) (UniProt P41180); assay: Ratio of R-568 EC50 to compound EC50 for positive allosteric modulation of human CaSR
T2 sequence (whole entry): T1 sequence (P41180 whole entry)

Rattus norvegicus [3] = assay: Antihyperparathyroidism activity in Sprague-Dawley rat chronic renal failure model assessed as increase in serum phosphorus level at 10 mg/kg, po after 24 hrs; assay type: functional, organism-based; set-up: dose 10 mg/kg
Outline: (§1)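 One week later each received one oral gavage of 10 mg/kg in 0.5% methylcellulose (5 mL/kg), or vehicle alone. Rats were fasted 24 h before decapitation at 2, 6 or 24 h. Serum PTH was measured by rat IRMA, and Ca and P by chemistry analyzer. n = 9–12, ANOVA/t-test against CRF vehicle.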

[4] = target: Voltage-gated inwardly rectifying potassium channel KCNH2 (Homo sapiens, UniProt Q12809); assay: Inhibition of human ERG at 10 uM
Salmonella typhimurium = assay: Genotoxicity in Salmonella typhimurium at 10 uM by Ames test; assay type: toxicity, organism-based; conditions: salmonella enterica subsp. enterica serovar typhimurium
Rattus norvegicus [5] = assay: Toxicity in Sprague-Dawley rat chronic renal failure model assessed as decrease in serum calcium level at 10 mg/kg, po after 24 hrs; assay type: organism-based; set-up: dose 10 mg/kg, route oral; conditions: in vivo; outline: as §1
[6] = Clearance in Sprague-Dawley rat chronic renal failure model at 0.3 mg/kg, iv; assay type: ADME, organism-based; set-up: dose 0.3 mg/kg, route intravenous; conditions: in vivo
Outline: (§2)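 Single intravenous dose of 0.3 mg/kg given to chronic renal failure rats. AUC, Cmax, clearance, volume of distribution and half-life were derived from the plasma exposure.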

Rattus norvegicus [7] = assay: Toxicity in Sprague-Dawley rat chronic renal failure model assessed as side effects at 10 to 30 mg/kg/day, po administered for 2 months measured 24 hrs post last dose; assay type: organism-based; set-up: route oral; conditions: in vivo
Outline: (§3)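 After an untreated interval, they were gavaged once daily with the dihydrochloride salt in 0.5% methylcellulose, or with vehicle at 5 mL/kg. Mortality and side effects were monitored during treatment. Rats were fasted 24 h, then decapitated, and the aorta was examined histologically for calcification.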

Rattus norvegicus [8] = assay: Toxicity in Sprague-Dawley rat chronic renal failure model assessed as mortality at 10 to 30 mg/kg/day, po administered for 2 months measured 24 hrs post last dose; assay type: organism-based; set-up: route oral; conditions: in vivo; outline: as §3
Rattus norvegicus [9] = assay: Toxicity in Sprague-Dawley rat chronic renal failure model assessed as aortic calcification at 10 to 30 mg/kg/day, po administered for 2 months measured 24 hrs post last dose by histological analysis; assay type: organism-based, Aorta; set-up: route oral; conditions: in vivo; outline: as §3
Rattus norvegicus [10] = assay: Antihyperparathyroidism activity in Sprague-Dawley rat chronic renal failure model assessed as decrease in serum PTH level at 10 mg/kg, po after 24 hrs relative to vehicle-treated control; assay type: functional; set-up: scale not given: the % may be the effect or the level left; outline: as §1
Rattus norvegicus [11] = assay: Antihyperparathyroidism activity in Sprague-Dawley rat chronic renal failure model assessed as decrease in serum PTH level at 10 mg/kg, po after 2 hrs relative to vehicle-treated control; assay type: functional; set-up: scale not given: the % may be the effect or the level left; outline: as §1
Rattus norvegicus [12] = assay: Clearance in Sprague-Dawley rat at 0.3 mg/kg, iv; assay type: ADME, organism-based; set-up: dose 0.3 mg/kg, route intravenous; conditions: in vivo
[13] = Aqueous solubility of the compound at pH 2; assay type: physicochemical
Outline: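 Aqueous solubility measured at pH 2.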

[14] = Metabolic stability in serum (unknown origin) at pH 2 to 12; assay type: ADME
[15] = Metabolic stability in intestinal fluid (unknown origin) at pH 2 to 12; assay type: ADME; conditions: simulated gi fluid
[16] = AUC in Sprague-Dawley rat chronic renal failure model at 0.3 mg/kg, iv; assay type: ADME, organism-based; set-up: dose 0.3 mg/kg, route intravenous; conditions: in vivo; outline: as §2
Rattus norvegicus [17] = assay: Antihyperparathyroidism activity in Sprague-Dawley rat chronic renal failure model assessed as decrease in serum PTH level at 10 mg/kg, po after 6 hrs relative to vehicle-treated control; assay type: functional; set-up: scale not given: the % may be the effect or the level left; outline: as §1
Rattus norvegicus [18] = assay: Antihyperparathyroidism activity in Sprague-Dawley rat chronic renal failure model assessed as […] at 10 mg/kg/day, po administered for 2 months measured 24 hrs post last dose relative to vehicle-treated control; assay type: functional
Outline: (§4)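 Male Sprague–Dawley rats with 5/6 nephrectomy were dosed orally once daily at 10 or 30 mg/kg/day in 0.5% methylcellulose (5 mL/kg), or given vehicle. Dosing ran about 2 months, starting after a post-surgery untreated period. Rats were fasted and killed by decapitation 24 h after the last dose. Serum PTH was measured by rat IRMA and Ca by chemistry analyzer. n = 6–10, compared with CRF vehicle.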

Rattus norvegicus [19] = assay: Toxicity in Sprague-Dawley rat chronic renal failure model assessed as decrease in serum calcium level at 10 mg/kg/day, po administered for 2 months measured 24 hrs post last dose relative to vehicle-treated control; assay type: organism-based; set-up: route oral; conditions: in vivo; outline: as §4
[20] = Volume of distribution in Sprague-Dawley rat chronic renal failure model at 0.3 mg/kg, iv; assay type: ADME, organism-based; set-up: dose 0.3 mg/kg, route intravenous; conditions: in vivo; outline: as §2
Rattus norvegicus [21] = assay: Toxicity in Sprague-Dawley rat chronic renal failure model assessed as decrease in serum calcium level at 10 mg/kg/day, po administered for 2 months measured 24 hrs post last dose (reference value: 4%); assay type: organism-based; set-up: route oral; scale not given: the % may be the effect or the level left; conditions: in vivo, 30 mg/kg, in the assay text read “at 30 mg/kg/day” for “at 10 mg/kg/day”; outline: as §4
[22] = Half life in Sprague-Dawley rat chronic renal failure model at 0.3 mg/kg, iv; assay type: ADME, organism-based; set-up: dose 0.3 mg/kg, route intravenous; conditions: in vivo; outline: as §2
[23] = Cmax in Sprague-Dawley rat chronic renal failure model at 0.3 mg/kg, iv; assay type: ADME, organism-based; set-up: dose 0.3 mg/kg, route intravenous; conditions: in vivo; outline: as §2
Rattus norvegicus [24] = assay: Antihyperparathyroidism activity in Sprague-Dawley rat chronic renal failure model assessed as […] at 30 mg/kg/day, po administered for 2 months measured 24 hrs post last dose relative to vehicle-treated control; assay type: functional; outline: as §4

Chain of Voltage-gated inwardly rectifying potassium channel KCNH2 (Q12809 whole entry): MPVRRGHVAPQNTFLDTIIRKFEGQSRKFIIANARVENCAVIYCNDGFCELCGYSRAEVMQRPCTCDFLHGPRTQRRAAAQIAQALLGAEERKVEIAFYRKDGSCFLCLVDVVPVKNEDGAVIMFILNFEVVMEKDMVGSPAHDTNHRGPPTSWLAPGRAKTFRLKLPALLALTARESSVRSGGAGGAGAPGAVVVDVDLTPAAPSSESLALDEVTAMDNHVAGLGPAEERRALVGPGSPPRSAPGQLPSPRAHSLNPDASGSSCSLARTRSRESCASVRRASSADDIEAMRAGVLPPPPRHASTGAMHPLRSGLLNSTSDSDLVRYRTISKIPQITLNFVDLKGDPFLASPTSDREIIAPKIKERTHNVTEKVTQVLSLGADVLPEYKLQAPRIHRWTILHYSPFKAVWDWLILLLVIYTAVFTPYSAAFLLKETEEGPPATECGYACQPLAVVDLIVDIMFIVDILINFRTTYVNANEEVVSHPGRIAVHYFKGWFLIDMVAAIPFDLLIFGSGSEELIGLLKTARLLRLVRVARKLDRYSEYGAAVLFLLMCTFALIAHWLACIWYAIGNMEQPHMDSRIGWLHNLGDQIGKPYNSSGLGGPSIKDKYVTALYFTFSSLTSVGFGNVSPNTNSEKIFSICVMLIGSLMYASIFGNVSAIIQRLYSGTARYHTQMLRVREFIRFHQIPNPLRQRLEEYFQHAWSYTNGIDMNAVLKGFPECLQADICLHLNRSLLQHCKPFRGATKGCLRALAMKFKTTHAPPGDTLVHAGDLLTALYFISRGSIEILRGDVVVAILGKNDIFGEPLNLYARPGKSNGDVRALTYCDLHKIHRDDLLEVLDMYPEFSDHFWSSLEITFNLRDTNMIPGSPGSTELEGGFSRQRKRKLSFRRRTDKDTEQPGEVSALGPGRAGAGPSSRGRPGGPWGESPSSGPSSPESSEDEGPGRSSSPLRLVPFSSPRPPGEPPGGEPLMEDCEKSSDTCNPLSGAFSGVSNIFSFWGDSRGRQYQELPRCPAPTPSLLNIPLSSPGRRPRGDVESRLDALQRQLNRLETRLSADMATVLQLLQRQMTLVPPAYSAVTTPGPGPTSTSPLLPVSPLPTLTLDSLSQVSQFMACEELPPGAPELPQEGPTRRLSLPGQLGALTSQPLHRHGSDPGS

Structure (SMILES)	EC50 [1] [nM]	other results
O=C(Nc1nccs1)N(CCC(c1ccccc1)c1ccccc1)CCN1CCOCC1	300	–
COC(=O)c1sccc1NC(=O)N(CCC(c1ccccc1)c1ccccc1)CCN1CCOCC1	400	–
O=C(Nc1nc2ccc(OC(F)(F)F)cc2s1)N(CCC(c1ccccc1)c1ccccc1)CCN1CCOCC1	90	–
O=C(Nc1nccc(-c2nccs2)n1)N(CCC(c1ccccc1)c1ccccc1)CCN1CCOCC1	200	–
O=C(O)c1ccc2nc(NC(=O)N(CCC(c3ccccc3)c3ccccc3)CCN3CCOCC3)sc2c1	100	–
CN(C)CCNC(=O)c1ccc2nc(NC(=O)N(CCC(c3ccccc3)c3ccccc3)CCN3CCOCC3)sc2c1	200	–
O=C(Nc1cccnc1)N(CCC(c1ccccc1)c1ccccc1)CCN1CCOCC1	1000	–
O=C(Nc1nc2ccccc2s1)N(CCC(c1ccccc1)c1ccccc1)CCN1CCOCC1 [listing 1 of 2 here]	–	Ratio EC50 [2]: 4; Activity (Rattus norvegicus [3]): Active
O=C(Nc1cnccn1)N(CCC(c1ccccc1)c1ccccc1)CCN1CCOCC1	450	–
Cc1cc(NC(=O)N(CCC(c2ccccc2)c2ccccc2)CCN2CCOCC2)no1	200	–
O=C(Nc1nc2ccc(F)cc2s1)N(CCC(c1ccccc1)c1ccccc1)CCN1CCOCC1	200	–
COc1cc(C)nc(NC(=O)N(CCC(c2ccccc2)c2ccccc2)CCN2CCOCC2)n1	400	–
CCOC(=O)c1ccc2nc(NC(=O)N(CCC(c3ccccc3)c3ccccc3)CCN3CCOCC3)sc2c1	200	–
O=C(Nc1nc2ccc(CO)cc2s1)N(CCC(c1ccccc1)c1ccccc1)CCN1CCOCC1	80	–
O=C(Nc1nc2ccccc2s1)N(CCC(c1ccccc1)c1ccccc1)CCN1CCOCC1 [listing 2 of 2 here]	20	inhibition (INH) [4]: Active; Activity (Salmonella typhimurium): Non-toxic
Cn1c(NC(=O)N(CCC(c2ccccc2)c2ccccc2)CCN2CCOCC2)nc2ccccc21	150	–
Cc1noc(NC(=O)N(CCC(c2ccccc2)c2ccccc2)CCN2CCOCC2)c1C	1700	–
O=C(Nc1nc2ccccc2n1Cc1ccccc1)N(CCC(c1ccccc1)c1ccccc1)CCN1CCOCC1	300	–
Cc1cccc2sc(NC(=O)N(CCC(c3ccccc3)c3ccccc3)CCN3CCOCC3)nc12	600	–
CCOc1ccc2nc(NC(=O)N(CCC(c3ccccc3)c3ccccc3)CCN3CCOCC3)sc2c1	1000	–
Cl.Cl.O=C(Nc1nc2ccccc2s1)N(CCC(c1ccccc1)c1ccccc1)CCN1CCOCC1	–	Activity (Rattus norvegicus [5]): Non-toxic; clearance [6]: 30.8 mL/min/kg; Activity (Rattus norvegicus [7]): Non-toxic; Activity (Rattus norvegicus [8]): Non-toxic; Activity (Rattus norvegicus [9]): Non-toxic; Activity (Rattus norvegicus [10]): -49%; Activity (Rattus norvegicus [11]): 95%; clearance (Rattus norvegicus [12]): 82.7 mL/min/kg; solubility [13]: 300 µg/mL; Stability [14]: Stable; Stability [15]: Stable; AUC [16]: 162 ng·h/mL; Activity (Rattus norvegicus [17]): -75%; Activity (Rattus norvegicus [18]): -76%; Activity (Rattus norvegicus [19]): Non-toxic; Vd [20]: 5.17 L/kg; Activity (Rattus norvegicus [21]): 9%; half-life [22]: 6.73 h; Cmax [23]: 546 ng/mL; Activity (Rattus norvegicus [24]): -88%

Further molecules by falling EC50 [1], results first:

EC50 [1] [nM]	Structure (SMILES)	other results
80	O=C(Nc1nc2cc(Cl)ccc2o1)N(CCC(c1ccccc1)c1ccccc1)CCN1CCOCC1	–
80	Cc1cc(C)nc(NC(=O)N(CCC(c2ccccc2)c2ccccc2)CCN2CCOCC2)c1	–
80	CS(=O)(=O)c1ccc2nc(NC(=O)N(CCC(c3ccccc3)c3ccccc3)CCN3CCOCC3)sc2c1	–
60	O=C(Nc1nc2ccc(Cl)cc2s1)N(CCC(c1ccccc1)c1ccccc1)CCN1CCOCC1	–
60	O=C(Nc1nc2ccccc2[nH]1)N(CCC(c1ccccc1)c1ccccc1)CCN1CCOCC1	–
40	COc1ccc2nc(NC(=O)N(CCC(c3ccccc3)c3ccccc3)CCN3CCOCC3)sc2c1	–
30	Cc1ccc2nc(NC(=O)N(CCC(c3ccccc3)c3ccccc3)CCN3CCOCC3)sc2c1	–
30	CS(=O)(=O)Nc1ccc2nc(NC(=O)N(CCC(c3ccccc3)c3ccccc3)CCN3CCOCC3)sc2c1	–
30	COc1cccc2sc(NC(=O)N(CCC(c3ccccc3)c3ccccc3)CCN3CCOCC3)nc12	–
30	CS(=O)(=O)Nc1ccc2sc(NC(=O)N(CCC(c3ccccc3)c3ccccc3)CCN3CCOCC3)nc2c1	–
20	O=C(Nc1nc2c(Cl)cccc2s1)N(CCC(c1ccccc1)c1ccccc1)CCN1CCOCC1	–

Reference: ChEMBL document CHEMBL2375300, “New potent calcimimetics: II. Discovery of benzothiazole trisubstituted ureas” (Bioorg Med Chem Lett, 2013)
